Measured values published in ChEMBL document CHEMBL1649483, “Molecular analysis of the gyrA and gyrB quinolone resistance-determining regions of fluoroquinolone-resistant Clostridium difficile mutants selected in vitro” (2009).
Converted amounts (≈) assume the structure as drawn.

Tests used:
Format in all cases: functional
[1] = test system: Clostridioides difficile; test: Antimicrobial activity against Clostridium difficile CD5F harboring GyrB Ser416Ala mutant gene selected after 8 ug/ml of levofloxacin by Etest method
[2] = test system: Clostridioides difficile; test: Antimicrobial activity against Clostridium difficile C253D selected after 8 ug/ml of levofloxacin by Etest method
[3] = test system: Clostridioides difficile; test: Antimicrobial activity against Clostridium difficile C253c selected after 2 ug/ml of moxifloxacin by Etest method
[4] = test system: Clostridioides difficile; test: Antimicrobial activity against Clostridium difficile A422A selected after 4 ug/ml of levofloxacin by Etest method
Method in brief: (§1)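 Stable in vitro-selected mutant tested for gatifloxacin susceptibility by Etest, per the manufacturer's instructions, with an 8 μg/ml breakpoint. For selection, the parent was grown in antibiotic-free brain heart infusion (BHI) for 24 h at 35°C under anaerobic conditions. […] Later steps used double the MIC. Stability was confirmed by three subcultures.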

[5] = test system: Clostridioides difficile; test: Antimicrobial activity against Clostridium difficile CD5B harboring GyrB Ser416Ala mutant gene selected after 4 ug/ml of levofloxacin by Etest method
[6] = test system: Clostridioides difficile; test: Antimicrobial activity against Clostridium difficile A422b selected after 2 ug/ml of moxifloxacin by Etest method; method in brief: as §1
[7] = test system: Clostridioides difficile; test: Antimicrobial activity against Clostridium difficile C253e selected after 4 ug/ml of moxifloxacin by Etest method
[8] = test system: Clostridioides difficile; test: Antimicrobial activity against Clostridium difficile C253i harboring GyrA Ala118Ser mutant gene selected after 8 ug/ml of moxifloxacin by Etest method
[9] = test system: Clostridioides difficile; test: Antimicrobial activity against Clostridium difficile A422H harboring GyrA Thr82Ile and GyrB Leu451Phe mutant genes selected after 8 ug/ml of levofloxacin by Etest method; method in brief: as §1
[10] = test system: Clostridioides difficile; test: Antimicrobial activity against Clostridium difficile 630D harboring GyrA Ala118Val mutant gene selected after 8 ug/ml of levofloxacin by Etest method; method in brief: as §1
[11] = test system: Clostridioides difficile; test: Antimicrobial activity against Clostridium difficile CD5A harboring GyrB Ser416Ala mutant gene selected after 4 ug/ml of levofloxacin by Etest method
[12] = test system: Clostridioides difficile; test: Antimicrobial activity against Clostridium difficile 630 expressing tcdA and tcdB gene by Etest method
Method in brief: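 Parent clinical or nontoxigenic isolate tested for gatifloxacin susceptibility by Etest, run per the manufacturer's instructions; a fluoroquinolone breakpoint of 8 μg/ml was applied.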

[13] = test system: Clostridioides difficile; test: Antimicrobial activity against Clostridium difficile BI2E harboring GyrB Glu466Lys mutant gene selected after 8 ug/ml of levofloxacin by Etest method; method in brief: as §1
[14] = test system: Clostridioides difficile; test: Antimicrobial activity against Clostridium difficile BI2a harboring GyrB Arg447Lys mutant gene selected after 2 ug/ml of moxifloxacin by Etest method; method in brief: as §1
[15] = test system: Clostridioides difficile; test: Antimicrobial activity against Clostridium difficile A422i harboring GyrA Asp81Asn mutant gene selected after 8 ug/ml of moxifloxacin by Etest method; method in brief: as §1
[16] = test system: Clostridioides difficile; test: Antimicrobial activity against Clostridium difficile CD5e harboring GyrB Ser416Ala mutant gene selected after 4 ug/ml of moxifloxacin by Etest method
[17] = test system: Clostridioides difficile; test: Antimicrobial activity against Clostridium difficile BI2C selected after 4 ug/ml of levofloxacin by Etest method; method in brief: as §1
[18] = test system: Clostridioides difficile; test: Antimicrobial activity against Clostridium difficile 630c selected after 2 ug/ml of moxifloxacin by Etest method; method in brief: as §1
[19] = test system: Clostridioides difficile; test: Antimicrobial activity against Clostridium difficile BI2A selected after 4 ug/ml of levofloxacin by Etest method; method in brief: as §1
[20] = test system: Clostridioides difficile; test: Antimicrobial activity against Clostridium difficile CD5b harboring GyrB Ser416Ala mutant gene selected after 2 ug/ml of moxifloxacin by Etest method
[21] = test system: Clostridioides difficile; test: Antimicrobial activity against Clostridium difficile 630A selected after 4 ug/ml of levofloxacin by agar dilution method
[22] = test system: Clostridioides difficile; test: Antimicrobial activity against Clostridium difficile A422C selected after 4 ug/ml of levofloxacin by agar dilution method
[23] = test system: Clostridioides difficile; test: Antimicrobial activity against Clostridium difficile A422e selected after 4 ug/ml of moxifloxacin by agar dilution method
[24] = test system: Clostridioides difficile; test: Antimicrobial activity against Clostridium difficile BI2f harboring GyrB Arg447Lys and Asp426Asn mutant gene selected after 32 ug/ml of moxifloxacin by agar dilution method
[25] = test system: Clostridioides difficile; test: Antimicrobial activity against Clostridium difficile C253D selected after 8 ug/ml of levofloxacin by agar dilution method
[26] = test system: Clostridioides difficile; test: Antimicrobial activity against Clostridium difficile A422h harboring GyrA Asp81Asn mutant gene selected after 8 ug/ml of moxifloxacin by agar dilution method
[27] = test system: Clostridioides difficile; test: Antimicrobial activity against Clostridium difficile C253b selected after 2 ug/ml of moxifloxacin by agar dilution method
[28] = test system: Clostridioides difficile; test: Antimicrobial activity against Clostridium difficile CD5b harboring GyrB Ser416Ala mutant gene selected after 2 ug/ml of moxifloxacin by agar dilution method
[29] = test system: Clostridioides difficile; test: Antimicrobial activity against Clostridium difficile CD25 expressing tcdA, tcdB gene and GyrB Ser416Ala mutant by agar dilution method
[30] = test system: Clostridioides difficile; test: Antimicrobial activity against Clostridium difficile A422D harboring GyrB Leu451Phe mutant gene selected after 8 ug/ml of levofloxacin by agar dilution method
[31] = test system: Clostridioides difficile; test: Antimicrobial activity against Clostridium difficile BI2a harboring GyrB Arg447Lys mutant gene selected after 2 ug/ml of moxifloxacin by agar dilution method
[32] = test system: Clostridioides difficile; test: Antimicrobial activity against Clostridium difficile 630F harboring GyrA Ala118Val mutant gene selected after 8 ug/ml of levofloxacin by agar dilution method
[33] = test system: Clostridioides difficile; test: Antimicrobial activity against Clostridium difficile CD5a harboring GyrB Ser416Ala mutant gene selected after 2 ug/ml of moxifloxacin by agar dilution method
[34] = test system: Clostridioides difficile; test: Antimicrobial activity against Clostridium difficile 630d selected after 4 ug/ml of moxifloxacin by agar dilution method
[35] = test system: Clostridioides difficile; test: Antimicrobial activity against Clostridium difficile C253f selected after 4 ug/ml of moxifloxacin by agar dilution method
[36] = test system: Clostridioides difficile; test: Antimicrobial activity against Clostridium difficile A422F harboring GyrB Leu451Phe mutant gene selected after 8 ug/ml of levofloxacin by agar dilution method
[37] = test system: Clostridioides difficile; test: Antimicrobial activity against Clostridium difficile A422B selected after 4 ug/ml of levofloxacin by agar dilution method
[38] = test system: Clostridioides difficile; test: Antimicrobial activity against Clostridium difficile C253C selected after 4 ug/ml of levofloxacin by agar dilution method
[39] = test system: Clostridioides difficile; test: Antimicrobial activity against Clostridium difficile A422a selected after 2 ug/ml of moxifloxacin by agar dilution method
[40] = test system: Clostridioides difficile; test: Antimicrobial activity against Clostridium difficile C253a selected after 2 ug/ml of moxifloxacin by agar dilution method
[41] = test system: Clostridioides difficile; test: Antimicrobial activity against Clostridium difficile A422d selected after 4 ug/ml of moxifloxacin by agar dilution method
[42] = test system: Clostridioides difficile; test: Antimicrobial activity against Clostridium difficile 630C selected after 4 ug/ml of levofloxacin by agar dilution method
[43] = test system: Clostridioides difficile; test: Antimicrobial activity against Clostridium difficile CD5 2-g harboring GyrA Ala118Ser, Thr82Ala and GyrB Ser416Ala mutant genes selected after 8 ug/ml of moxifloxacin by agar dilution method

Question: For `COc1c(N2CCNC(C)C2)c(F)cc2c(=O)c(C(=O)O)cn(C3CC3)c12` (stereo not drawn) [GATIFLOXACIN], which MIC [1] is on record?
Answer: The MIC was 2 µg/mL.

Question: And the MIC [2]?
Answer: The MIC was 1 µg/mL.

Question: What about the MIC [3] of the same compound?
Answer: Its MIC is 1 µg/mL.

Question: What about the MIC [4] of the same compound?
Answer: The MIC was 1 µg/mL.

Question: And the MIC [5]?
Answer: Its MIC is 0.5 µg/mL.

Question: And the MIC [6]?
Answer: Its MIC is 1.5 µg/mL.

Question: And the MIC [7]?
Answer: Its MIC is 1 µg/mL.

Question: What about the MIC [8] of the same compound?
Answer: Its MIC is 8 µg/mL.

Question: And the MIC [9]?
Answer: The MIC was ≥ 32 µg/mL.

Question: And the MIC [10]?
Answer: Its MIC is 3 µg/mL.

Question: What about the MIC [11] of the same compound?
Answer: The MIC was 0.5 µg/mL.

Question: And the MIC [12]?
Answer: The MIC was 0.75 µg/mL (≈ 2 µM).

Question: And the MIC [13]?
Answer: The MIC was ≥ 32 µg/mL.

Question: What about the MIC [14] of the same compound?
Answer: Its MIC is 1.5 µg/mL.

Question: What about the MIC [15] of the same compound?
Answer: Its MIC is ≥ 32 µg/mL.

Question: And the MIC [16]?
Answer: Its MIC is 0.75 µg/mL.

Question: What about the MIC [17] of the same compound?
Answer: Its MIC is 2 µg/mL.

Question: And the MIC [18]?
Answer: Its MIC is 0.75 µg/mL.

Question: What about the MIC [19] of the same compound?
Answer: The MIC was 2 µg/mL.

Question: What about the MIC [20] of the same compound?
Answer: The MIC was 0.75 µg/mL.

Question: With `C[C@H]1COc2c(N3CCN(C)CC3)c(F)cc3c(=O)c(C(=O)O)cn1c23.C[C@H]1COc2c(N3CCN(C)CC3)c(F)cc3c(=O)c(C(=O)O)cn1c23.O` [LEVOFLOXACIN] as the compound, how does the MIC [21] read?
Answer: Its MIC is 1 µg/mL.

Question: And the MIC [22]?
Answer: Its MIC is 1 µg/mL.

Question: What about the MIC [23] of the same compound?
Answer: The MIC was 4 µg/mL.

Question: And the MIC [24]?
Answer: Its MIC is 64 µg/mL.

Question: What about the MIC [25] of the same compound?
Answer: The MIC was 2 µg/mL.

Question: What about the MIC [26] of the same compound?
Answer: Its MIC is 64 µg/mL.

Question: And the MIC [27]?
Answer: Its MIC is 4 µg/mL.

Question: And the MIC [28]?
Answer: Its MIC is 2 µg/mL.

Question: What about the MIC [29] of the same compound?
Answer: Its MIC is 2 µg/mL.

Question: And the MIC [30]?
Answer: The MIC was 2 µg/mL.

Question: What about the MIC [31] of the same compound?
Answer: The MIC was 8 µg/mL.

Question: And the MIC [32]?
Answer: Its MIC is 8 µg/mL.

Question: And the MIC [33]?
Answer: Its MIC is 2 µg/mL.

Question: And the MIC [34]?
Answer: Its MIC is 4 µg/mL.

Question: And the MIC [35]?
Answer: Its MIC is 4 µg/mL.

Question: And the MIC [36]?
Answer: The MIC was 2 µg/mL.

Question: What about the MIC [37] of the same compound?
Answer: The MIC was 1 µg/mL.

Question: What about the MIC [38] of the same compound?
Answer: The MIC was 1 µg/mL.

Question: And the MIC [39]?
Answer: The MIC was 4 µg/mL.

Question: And the MIC [40]?
Answer: Its MIC is 4 µg/mL.

Question: And the MIC [41]?
Answer: Its MIC is 4 µg/mL.

Question: And the MIC [42]?
Answer: Its MIC is 1 µg/mL.

Question: What about the MIC [43] of the same compound?
Answer: Its MIC is 64 µg/mL.
